The values below come from ChEMBL document CHEMBL3352144, “Cytotoxic Spliceostatins from Burkholderia sp. and Their Semisynthetic Analogues” (J Nat Prod, 2014).

One series has as its system MDA-MB-468. Nature of the series: Cytotoxicity against human MDA-MB-468 cells after 4 days by MTS/cell proliferation assay. The class given is functional, cell-based. Conditions: MDA-MB-468, 96 h. The method in brief:
(§1)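 Cells seeded in 96-well plates and dosed next day with 10 concentrations in 3-fold serial dilution, in duplicate. Incubated 4 days at 37 °C/5% CO2. Viability read by MTS or CellTiter-Glo luminescence. IC50 from four-parameter logistic fit.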

Another series relates to NCI-N87. Description: Cytotoxicity against human NCI-N87 cells after 4 days by MTS/cell proliferation assay. The class given is functional, cell-based. Conditions: NCI-N87, 96 h. The gist of the method: as §1
The subject of the next series is BT-474. Description: Cytotoxicity against human BT474 cells after 4 days by MTS/cell proliferation assay. The class given is functional, cell-based. The note with it: BT-474, 96 h. The gist of the method:
as §1

Series [1] is described as follows: Cytotoxicity against human MDA-MB-DYT2 cells after 4 days by MTS/cell proliferation assay. The class given is functional, cell-based. Conditions: 96 h. The method in brief:
as §1

The nature of series [2]: 1-Octanol-buffer partition coefficient, log D of the compound at pH 7.4 by shake flask method. The series is classed as physicochemical. The gist of the method:
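Shake-flask partition: 10 mM DMSO stock added to 1-octanol/pH 7.4 phosphate buffer (1:1, mutually presaturated), mixed 15 min at room temperature, centrifuged 1006g 10 min to split phases. Each phase was sampled, diluted and quantified by LC-MS/MS. Run in duplicate, typical CV ~20%.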

The test system of another series is NCI-H1975. Nature of the series: Cytotoxicity against human NCI-H1975 cells after 4 days by MTS/cell proliferation assay. The class given is functional, cell-based. The note with it: NCI-H1975, 96 h. The method in brief:
as §1

On to `CC(=O)O[C@@H](C)/C=C\C(=O)N[C@@H]1C[C@H](C)[C@H](C/C=C(C)/C=C/[C@@H]2C[C@](O)(CCl)C[C@@H](CC(=O)O)O2)O[C@@H]1C`, for which the IC50 (in general, the midpoint of a concentration-inhibition curve) with MDA-MB-468 was 1.35 nM; with NCI-N87, 0.641 nM; in the series on BT-474, 1.85 nM.
Consider `CC(=O)O[C@@H](C)/C=C\C(=O)N[C@@H]1C[C@H](C)[C@H](C/C=C(C)/C=C/[C@@H]2C[C@]3(CO3)C[C@@H](CC(=O)O)O2)O[C@@H]1C`, for which the IC50 in the series on MDA-MB-468 is 3.4 nM; in the series on NCI-N87, 2 nM; in series [1], 9.1 nM; in the series on BT-474 it was 4.8 nM; with NCI-H1975 it was 3.6 nM. In addition, in series [2], the logD (in general, lipophilicity at a set pH, counting ionised and neutral species) stood at 0.077.
Take `C=C1C[C@@H](CC(=O)O)O[C@H](/C=C/C(C)=C/C[C@@H]2O[C@H](C)[C@H](NC(=O)/C=C\[C@H](C)OC(C)=O)C[C@@H]2C)C1`: in the series on NCI-H1975, half-maximal inhibition (IC50) required 30 nM.
Regarding `C=C1C[C@@H](CC(=O)O)O[C@H](/C=C/C(C)=C/C[C@@H]2O[C@H](C)[C@H](NC(=O)/C=C\[C@H](C)OC(C)=O)C[C@@H]2C)[C@H]1O`, the IC50 in the series on NCI-H1975 amounted to 950 nM.
For `CC(=O)O[C@@H](C)/C=C\C(=O)N[C@@H]1C[C@H](C)[C@H](C/C=C(C)/C=C/[C@@H]2CC(C)=CC(=O)O2)O[C@@H]1C`, the IC50 came out at 1.56 nM in the series with MDA-MB-468, 3.67 nM with NCI-N87, 4.16 nM in series [1] and 3.72 nM in the series with BT-474.
As to `CC(=O)O[C@@H](C)/C=C\C(=O)N[C@@H]1C[C@H](C)[C@H](C/C=C(C)/C=C/C(=O)O)O[C@@H]1C`, the IC50 (with NCI-N87; in series [1]; in the series on BT-474) was above 100 nM each time.
As for `CC(=O)O[C@@H](C)/C=C\C(=O)N[C@@H]1C[C@H](C)[C@H](C/C=C(C)/C=C/[C@@H]2C[C@](O)(CCl)C[C@@H](CC(=O)OC[C@@]3(O)[C@H](O)[C@@H](/C=C/C(C)=C/C[C@@H]4O[C@H](C)[C@H](NC(=O)/C=C\[C@H](C)OC(C)=O)C[C@@H]4C)O[C@](C)(O)[C@@H]3O)O2)O[C@@H]1C`, the IC50 with NCI-N87 is 1.86 nM; in series [1], 3.07 nM; in the series on BT-474, 3.82 nM.
On to `CC(=O)O[C@@H](C)/C=C\C(=O)N[C@@H]1C[C@H](C)[C@H](C/C=C(C)/C=C/[C@H]2O[C@@H]3CC(=O)O[C@@](CCl)(C3)[C@@H]2O)O[C@@H]1C`, for which the IC50 (with MDA-MB-468; with NCI-N87; in series [1]) was above 100 nM each time.
For `COC(=O)C[C@@H]1C[C@@]2(CO2)[C@H](O)[C@@H](/C=C/C(C)=C/C[C@@H]2O[C@H](C)[C@H](NC(=O)/C=C\[C@H](C)OC(C)=O)C[C@@H]2C)O1`, the values for the IC50 (with NCI-N87; in series [1]; with BT-474) were 0.78 nM, 1.25 nM and 0.88 nM, respectively. This compound also yielded a logD in series [2] of 2.23.
Take `CCCNC(=O)C[C@@H]1C[C@@]2(CO2)C[C@@H](/C=C/C(C)=C/C[C@@H]2O[C@H](C)[C@H](NC(=O)/C=C\[C@H](C)OC(C)=O)C[C@@H]2C)O1`: the IC50 in the series with MDA-MB-468 turned out to be 1.7 nM; in the series on NCI-N87, 6 nM; in the series on BT-474 it was 2.5 nM; in the series with NCI-H1975 it was 2.4 nM. Moreover, the logD in series [2] is 3.72.
As to `CCCNC(=O)C[C@@H]1C[C@@]2(CO2)[C@H](O)[C@@H](/C=C/C(C)=C/C[C@@H]2O[C@H](C)[C@H](NC(=O)/C=C\[C@H](C)OC(C)=O)C[C@@H]2C)O1`, the IC50 worked out at 0.11 nM with MDA-MB-468; 0.64 nM with NCI-N87; 0.29 nM in series [1]; 0.19 nM with BT-474; 0.28 nM with NCI-H1975. Besides, the logD in series [2] turned out to be 2.21.
For `CC(=O)O[C@H]1C(=O)[C@@]2(C)[C@H]([C@H](OC(=O)c3ccccc3)[C@]3(O)C[C@H](OC(=O)[C@H](O)[C@@H](NC(=O)c4ccccc4)c4ccccc4)C(C)=C1C3(C)C)[C@]1(OC(C)=O)CO[C@@H]1C[C@@H]2O` [PACLITAXEL], the IC50 came out at 7.17 nM in the series with MDA-MB-468; 7.53 nM in the series with NCI-N87; 6.08 nM in series [1]; 8.36 nM in the series with BT-474; 7.94 nM with NCI-H1975.
On to `CC(=O)O[C@@H](C)/C=C\C(=O)N[C@@H]1C[C@H](C)[C@H](C/C=C(C)/C=C/[C@H]2O[C@H](CC(=O)O)C[C@@]3(CO3)[C@@H]2O)O[C@@H]1C` [THAILANSTATIN A], for which the 50% inhibitory concentration (IC50) turned out to be 142 nM with MDA-MB-468; 59 nM in the series on NCI-N87; 161 nM in series [1]; 145 nM in the series with BT-474; 320 nM with NCI-H1975. In series [2], this compound had a logD of -0.658.
`CC(=O)O[C@@H](C)/C=C\C(=O)N[C@@H]1C[C@H](C)[C@H](C/C=C(C)/C=C/[C@H]2O[C@H](CC(=O)O)C[C@@](O)(CCl)[C@@H]2O)O[C@@H]1C` [THAILANSTATIN B]: the IC50 in the series with MDA-MB-468, in the series with NCI-N87 and in the series on BT-474 was above 100 nM each time.
